Test results reported in ChEMBL document CHEMBL1641374, “Synthesis of antiproliferative flavones from calycopterin, major flavonoid of Calycopteris floribunda Lamk” (Bioorg Med Chem, 2011).
Each block holds one molecule with its values, some of them ahead of it. Calls of active or inactive are those of the source. The calls are words filed in the database; no cut-off is given here.

Tests used:
KB [1] = assay: Cytotoxicity against human KB cells at 10^-6 M after 72 hrs by MTS assay; type: functional
Summary of the method: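 KB cells in D-MEM with 10% FCS were seeded at 600 cells/well and dosed 24 h later with flavone at 10^-6 M in DMSO. Controls received DMSO at 1% final. After 72 h, MTS was added for 3 h at 37 °C and A490 read in triplicate. Growth inhibition (%) = (1 − OD treated/OD control)×100.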

KB [2] = assay: Cytotoxicity against human KB cells after 72 hrs by MTS assay; type: functional, cell-based
KB [3] = assay: Induction of cell cycle arrest in human KB cells assessed as accumulation at G2/M phase at 20 nM after 24 hrs by propidium iodide staining-based flow cytometry (reference value: 19.6%); type: functional
KB [4] = assay: Induction of cell cycle arrest in human KB cells assessed as accumulation at G0/G1phase at 20 nM after 48 hrs by propidium iodide staining-based flow cytometry (reference value: 66.6%); type: functional
KB [5] = assay: Induction of cell cycle arrest in human KB cells assessed as accumulation at G2/M phase at 20 nM after 48 hrs by propidium iodide staining-based flow cytometry (reference value: 13.8%); type: functional
KB [6] = assay: Induction of cell cycle arrest in human KB cells assessed as accumulation at subG1 phase at 20 nM after 24 hrs by propidium iodide staining-based flow cytometry (reference value: 0.7%); type: functional
KB [7] = assay: Induction of cell cycle arrest in human KB cells assessed as accumulation at G0/G1phase at 20 nM after 24 hrs by propidium iodide staining-based flow cytometry (reference value: 72.9%); type: functional
KB [8] = assay: Induction of cell cycle arrest in human KB cells assessed as accumulation at subG1 phase at 20 nM after 48 hrs by propidium iodide staining-based flow cytometry (reference value: 1.2%); type: functional
KB [9] = assay: Induction of cell cycle arrest in human KB cells assessed as accumulation at S phase at 20 nM after 24 hrs by propidium iodide staining-based flow cytometry (reference value: 6.9%); type: functional
KB [10] = assay: Induction of cell cycle arrest in human KB cells assessed as accumulation at S phase at 20 nM after 48 hrs by propidium iodide staining-based flow cytometry (reference value: 18.4%); type: functional
[11] = Inhibition of sheep brain tubulin polymerization at 2x10'-5 M after 5 mins; design: species or system Ovis aries
Summary of the method: (§1)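 Sheep brain microtubule proteins were purified by two assembly/disassembly cycles (37 °C/0 °C) in 100 mM MES pH 6.6, 1 mM EGTA, 0.5 mM MgCl2. Polymerization rate was followed by turbidity at 350 nm, with deoxypodophyllotoxin as reference. Compounds were tested at ~2×10^-5 M for % inhibition, with IC50 determined for selected compounds.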

HL-60 [12] = assay: Induction of apoptosis in human HL60 cells assessed as induction of caspase 3/7 activation at 100 uM; type: functional, cell-based
Summary of the method: (§2)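 HL60 cells (20,000/well) were treated 24 and 48 h with compounds in DMSO. Vehicle and doxorubicine served as controls. Fluorescence (ex 360/em 465 nm) was followed over 3 h.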

Ovis aries = organism: Ovis aries; assay: Inhibition of sheep brain tubulin polymerization after 5 mins; summary of the method: as §1
HL-60 [13] = assay: Induction of apoptosis in human HL60 cells assessed as early apoptosis cells at 200 nM after24 hrs by annexin-V-PE/7-AAD staining (reference value: 2.6%); type: functional
HL-60 [14] = assay: Induction of apoptosis in human HL60 cells assessed as late apoptosis cells at 200 nM after24 hrs by annexin-V-PE/7-AAD staining (reference value: 0.2%); type: functional
HL-60 [15] = assay: Induction of apoptosis in human HL60 cells assessed as late apoptosis cells at 200 nM after 48 hrs by annexin-V-PE/7-AAD staining (reference value: 0.1%); type: functional
HL-60 [16] = assay: Induction of apoptosis in human HL60 cells assessed as early apoptosis cells at 200 nM after 48 hrs by annexin-V-PE/7-AAD staining (reference value: 2.5%); type: functional
HL-60 [17] = assay: Induction of apoptosis in human HL60 cells assessed as viable cells at 200 nM after 48 hrs by annexin-V-PE/7-AAD staining (reference value: 97.4%); type: functional; details: HL-60, 48 h, read-out: Activity
HL-60 [18] = assay: Induction of apoptosis in human HL60 cells assessed as viable cells at 200 nM after24 hrs by annexin-V-PE/7-AAD staining (reference value: 97.2%); type: functional; details: read-out: Activity
HL-60 [19] = assay: Induction of apoptosis in human HL60 cells assessed as induction of caspase 3/7 activation at 100 uM relative to control; type: functional; summary of the method: as §2

Compound: COc1c(OC)c(O)c2c(=O)c(OC)c(-c3ccc(O)c(C=O)c3)oc2c1OC
Activity (KB [1]): <=13%

Compound: COc1ccc(-c2oc3c(O)c(OC)c(OC)c(O)c3c(=O)c2OC)cc1N
IC50 (KB [2]): > 10 µM
Activity (KB [1]): 34%

Compound: COc1ccc(-c2oc3c(OC)c(OC)c(OC)c(O)c3c(=O)c2OC)cc1CN
Activity (KB [1]): <=13%

Compound: COc1ccc(-c2oc3c(OC)c(OC)c(OC)c(O)c3c(=O)c2OC)cc1[N+](=O)[O-]
Activity (KB [1]): 13%

Compound: COc1ccc(/C=C\c2cc(OC)c(OC)c(OC)c2)cc1O [COMBRETASTATIN A4]
Activity (KB [3]): 50.1%
Activity (KB [4]): 27.4%
Activity (KB [5]): 0.8%
Activity (KB [6]): 13.8%
Activity (KB [7]): 9.5%
Activity (KB [8]): 43.5%
Activity (KB [9]): 26.7%
Activity (KB [10]): 44%

IC50 [11]: 85 µM
Compound: COc1ccc(-c2oc3c(OC)c(O)c(OC)c(O)c3c(=O)c2OC)cc1N
IC50 (KB [2]): 6.2 µM

inhibition (Ovis aries): 5%
Compound: COc1ccc(-c2oc3c(OC)c(OC)c(OC)c(OC)c3c(=O)c2OC)cc1N
Activity (HL-60 [12]): inactive
Activity (KB [1]): 17%

Compound: COc1c(OC)c(O)c2c(=O)c(OC)c(-c3ccc(O)cc3)oc2c1OC [CALYCOPTERIN]
Activity (KB [1]): 0%

Compound: COc1cccc2c1C(=O)c1c(O)c3c(c(O)c1C2=O)C[C@@](O)(C(=O)CO)C[C@@H]3O[C@H]1C[C@H](N)[C@H](O)[C@H](C)O1 [DOXORUBICIN]
Activity (HL-60 [13]): 45.9%
Activity (HL-60 [14]): 1.2%
Activity (HL-60 [15]): 5.6%
Activity (HL-60 [16]): 89.2%
viability at 0.2 µM (HL-60 [17]): 5.2%
viability at 0.2 µM (HL-60 [18]): 52.8%

IC50 [11]: 24 µM
Compound: COc1ccc(-c2oc3c(OC)c(OC)c(OC)c(N)c3c(=O)c2OC)cc1N
IC50 (KB [2]): 0.128 µM
Activity (KB [1]): 78%
fold change (FC) (HL-60 [19]): 3.6

Compound: COc1ccc(-c2oc3c(OC)c(OC)c(OC)c(O)c3c(=O)c2OC)cc1I
Activity (KB [1]): <=13%

IC50 [11]: 12 µM
Compound: COc1ccc(-c2oc3c(OC)c(OC)c(OC)cc3c(=O)c2OC)cc1N
IC50 (KB [2]): 0.078 µM
Activity (KB [1]): 84%
fold change (FC) (HL-60 [19]): 3.1
